System: MS2 coat protein
Assay: apparent Kd, MS2 coat protein; higher = weaker binding; RNA-MaP array; FMN 200 µM where present
Method in brief: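 Stalled E. coli RNA polymerase transcribed the designs on Illumina sequencing-chip clusters. SNAP-549-labelled MS2 coat protein was titrated from 0.7 or 1.5 nM, doubling to 3 µM, without and then with constant ligand, in 100 mM Tris-HCl pH 7.5, 80 mM KCl, 4 mM MgCl2, BSA, DTT, yeast tRNA and Tween-20. Per-cluster binding curves were fitted to green signal normalised to red-channel RNA signal and control-cluster median Fmax. The apparent Kd is the median of the filtered fits.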

[1] = designed as: OFF switch for flavin mononucleotide, no ligand
[2] = ligand present: flavin mononucleotide, designed as: OFF switch for flavin mononucleotide
[3] = designed as: ON switch for flavin mononucleotide, no ligand
[4] = ligand present: flavin mononucleotide, designed as: ON switch for flavin mononucleotide

Sequence | apparent Kd [1] [nM] | apparent Kd [2] [nM] | apparent Kd [3] [nM] | apparent Kd [4] [nM]
CCGGCUGCUGUGAGGAUAUGCCUGUGGGUGCGUGGGUAGAAGGCACAUGAGGAUCACCCAUGUCCUGCGGCUCC | 877 | 311 | – | –
GGACGUCACAUCUACAUGAGGAUCACCCAUGUCUCUUGAUAUGAGGAUAUGUAUACGAAUCGUUUAUAGAAGGCAUGGACGUCC | – | – | 286 | 312
GUUACAUGAGGAUCACCCAUGUAUGUGUGGGAGUAAGUGUCUUAGGAUAUCUAUCAUUGAAUUUAAGAGAAGGAAGAUUGUUGU | – | – | 113 | 126
GGCUAGUCAGGAUAUACGAACAUGUCAAAAGACGUGAAGGGACAUGAGGAUCACCCAUGUAGAAGGGACUAGCU | 24.8 | 165 | – | –
UGGUACUAGGGAGGAUAUGGGAAGAUACAUGAGGAUCACCCAUGUUUAAGAGUGCCGAGAGGCAACUAGAAGGCCCUAGUACCU | – | – | 1030 | 83
CGAUGGCAUGUAGGAUAUCGAGCUCAAAGAGCUCGAGAAGGACAUGAGGAUCACCCAUGUCGUCACAGACAGUGACGGCUAUCG | 24.4 | 133 | – | –
CCUGUCAGAGGAUAUGCAUCAGGGCUAUCCUCUAUCGCAGAACAUGAGGAUCACCCAUGUAGAAGGCUGUCAAA | 29.9 | 23.6 | – | –
CCAGGCAGUGUGAGGAUAUCGUGGUCCUUGGAUCACGAGAAGGCACAUGAGGAUCACCCAUGUGAAUAGCUUGG | 22.2 | 87.3 | – | –
UCUGUUGAAGGAUAUGCGUAAUGAGUUACGGCUCGAGGUCUACAUGAGGAUCACCCAUGUAGAAGGUCAUCAGA | 16.4 | 15.9 | – | –
AUUACCAGAGGAUAUGCGAGGGUGUACCUCCCACAGCGAACACAUGAGGAUCACCCAUGUAGAAGGCUGAACAU | 38.9 | 33 | – | –
GGAUACAUACAGAAGGAUAUGAGAACAAAGACAUGAGGAUCACCCAUGUACAAAAGGUGGAACAAUCAGAAGGUCUAAACAACAAA | – | – | 72.2 | 61.2
CGCUGUCAUGCAGGAUAUGCAUUGGAUUGCAAUGCAGAAGGGCGAUUACAUGAGGAUCACCCAUGUGUAGACAGUGAAGAAGAG | – | – | 160 | 12.6
GUUGGGUUUUUUUUUGGACGUUCAACAUGAGGAUCACCCAUGUAGGAUAUCGUUUGUUUUUUUUACGAGAAGGGCGUAUUUUUU | 9.65 | 8.01 | – | –
GUGUACAGAGGAUAUAUAUGAGCAUGGAAACAUGCAUCUUCACAUGAGGAUCACCCAUGUAGAAGGCUGUACAC | 15.7 | 49.2 | – | –
ACAUGAGGAUCACCCAUGUGAACAUAGGAUAUUGGUGAUCAGGCGUGUUAUACAGGAUAUGUCUGCGAGAAGGGUGCACGUUGC | – | – | 676 | 231
AGAAAUUAGUGAGGAUAUGCAUAAUAUUUAGCUGCAGAAGGCACGGACCACAAGACAUGAGGAUCACCCAUGUGGUAUAUAGAU | 24.9 | 30.9 | – | –
UUAGGAUCAGGAUAUGAUGUUUUAAACAUGAGGAUCACCCAUGUAGAUCCUGAAUCAACAUCAGAAGGGAUAAUUU | 56.6 | 184 | – | –
GGAUCGAUGUAGAAGGCUGUCUUAAAAUAGGACAGAGGAUAUACAUGAGGAUCACCCAUGUACUCCUUUAAAAUGAUCCAAAUA | 5.81 | 9.65 | – | –
AAUUAAGAUCUAGGAUAUCACGUCGAUUAGACGUGAGAAGGAGAUCAUAACAUGAGGAUCACCCAUGUAUUACAUGAAUUAAUU | – | – | 28 | 25.9
CAUAGUAAUUAGGAUAUCUGCCGGCUGAACCGAGGAGAAGGGAUUACAUGAGGAUCACCCAUGUGGUCCUAAGA | 17 | 18.7 | – | –
GCCAUCGCAUGAGGAUAUGGCACCGUUUCGGUGCCAGAAGGCAUGUCAUAAGACAUGAGGAUCACCCAUGUGAAUAAGAUGGCA | – | – | 360 | 38.5
CGAUGACACAGUCAUCCAAUACGAACAUGAGGAUCACCCAUGUAGGAUAUGGUACUCACAGAGUAGCAGAAGGACAUGUGCCUU | 72.8 | 158 | – | –
GGACGUCACAUUAACAUGAGGAUCACCCAUGUCUCUAGACAUGAGGAUAUGGAUCCUAAUUGGAUCCAGAAGGCAUGGACGUCC | – | – | 1030 | 143
AUUACAAUUUUAUACAUGAGGAUCACCCAUGUUAUAAGUCAUGAGGAUAUGGUAUUGUAGUUAUUCCAGAAGGCAUUUAGCUAA | – | – | 8.75 | 7.64
